Measured values from different studies.
Each line is one published result; the experiments were not run side by side.
Observed: cell growth or viability

C[C@@H]1CC[C@@H]([C@](C)(O)CNCc2ccccc2)[C@H](OCc2ccccc2)C1 gave an inhibition of 94.3% (A2780; MTT; 30 µM, 72 h).
The IC50 of COc1nc(NCc2cn(-c3ccc(NC(=O)c4ccc(C)cc4)cc3)nn2)nc(OC)n1 is reported as 751 nM (Caco-2; MTT; 72 h).
For C[C@@H]1CC[C@@H]([C@](O)(CNCc2ccccc2)COCc2ccccc2)[C@H](OCc2ccccc2)C1, the inhibition was 90.4% (A2780; MTT; 10 µM, 72 h).
With O=C(c1ccc(Oc2ccc3c(c2)OCO3)c([N+](=O)[O-])c1)C(Cl)Cl the inhibition was 84.4% (NCI-H1650; MTT; 2.5 µM).
COc1cccc(CNC[C@@](C)(O)[C@@H]2CC[C@@H](C)C[C@H]2OCc2ccccc2)c1 gave an inhibition of 32.9% (A2780; MTT; 10 µM, 72 h).
The inhibition of O=C(c1ccc(Oc2ccc3oc(=O)ccc3c2)c([N+](=O)[O-])c1)C(Cl)Cl is reported as 96.8% (NCI-H1650; MTT; 2.5 µM).
The inhibition of C[C@@H]1CC[C@@H]([C@](C)(O)CNCc2cccc(F)c2)[C@H](OCc2ccccc2)C1 is reported as 98.8% (A2780; MTT; 30 µM, 72 h).
The inhibition of N#Cc1ccc(Oc2ccc(C(=O)C(Cl)Cl)cc2[N+](=O)[O-])cc1 is reported as 87.6% (NCI-H1650; MTT; 2.5 µM).
C=C(F)C(=O)N1CCN(c2nc(OC[C@@H]3CCCN3C)nc3c2CCN(c2cccc4cccc(Cl)c24)C3)C[C@@H]1CC#N gave an IC50 of 8.43 nM (UMUC3; ATP luminescence; 3D culture).
COc1cccc2c1C(=O)c1c(O)c3c(c(O)c1C2=O)C[C@@](O)(C(=O)CO)C[C@@H]3O[C@H]1C[C@H](N)[C@H](O)[C@H](C)O1 has an inhibition of 95.8% (NCI-H1650; MTT; 2.5 µM).
O=C(O)c1ccccc1Nc1cccc(C(F)(F)F)c1 has a GI50 of greater than 40000 nM (NCI-H28; CCK-8; 72 h).
The inhibition of C[C@@H]1CC[C@@H]([C@@](O)(CNCc2ccccc2)COCc2ccc(F)cc2)[C@H](OCc2ccc(F)cc2)C1 is reported as 98.5% (A2780; MTT; 30 µM, 72 h).
The IC50 of COc1nc(NCc2cn(-c3ccc(C(=O)Nc4ccccc4)cc3)nn2)nc(OC)n1 is reported as 208 nM (Caco-2; MTT; 72 h).
C=C(COCc1ccc(OC)cc1)[C@@H]1CC[C@@H](C)C[C@H]1OCc1ccc(OC)cc1 has an inhibition of 27.4% (A2780; MTT; 30 µM, 72 h).
CC(=O)c1ccc(Oc2ccc(C(=O)C(Cl)Cl)cc2[N+](=O)[O-])cc1 gave an inhibition of 96.4% (NCI-H1650; MTT; 2.5 µM).
C[C@@H]1CC[C@@H]([C@](C)(O)Cn2ccnc2)[C@H](OCc2ccccc2)C1 gave an inhibition of 39.5% (A2780; MTT; 30 µM, 72 h).
With C=CC(=O)NC1CCN(c2ncc3ncnc(Nc4ccc(Oc5ccc6c(c5)ncn6C)c(C)c4)c3n2)CC1 the EC50 was 11.8 nM (LoVo).
The viability of COc1cccc2c1C(=O)c1c(O)c3c(c(O)c1C2=O)C[C@@](O)(C(=O)CO)C[C@@H]3O[C@H]1C[C@H](N)[C@H](O)[C@H](C)O1 is reported as 62.1% (Caco-2; MTT; 6.25 µg/mL, 48 h, serum-free).
O=C1CC[C@@H](COc2ccc(C(=O)C(Cl)Cl)cc2[N+](=O)[O-])N1 has an inhibition of 29.8% (NCI-H1650; MTT; 2.5 µM).
O=C(NO)c1ccc(CNc2nc3cccc(-c4ccc5c(c4)OCO5)n3n2)cc1 gave a GI50 of 510 nM (HT-29; SRB).
The inhibition of COc1ccc(COC[C@@](O)(CNCc2ccc(F)cc2)[C@@H]2CC[C@@H](C)C[C@H]2OCc2ccc(OC)cc2)cc1 is reported as 100% (A2780; MTT; 30 µM, 72 h).
For O=C(c1ccc(Oc2cccc(-c3ccccc3)c2)c([N+](=O)[O-])c1)C(Cl)Cl, the inhibition was 97.2% (NCI-H1650; MTT; 2.5 µM).
With COc1ccc(NC(=O)c2ccc(-n3cc(CNc4nc(OC)nc(OC)n4)nn3)cc2)cc1 the IC50 was 435 nM (Caco-2; MTT; 72 h).
With O=C(O)c1cccnc1Nc1cccc(C(F)(F)F)c1 the GI50 was greater than 40000 nM (NCI-H28; CCK-8; 72 h).
NC(=O)COc1ccc(C(=O)C(Cl)Cl)cc1[N+](=O)[O-] has an inhibition of 1.51% (NCI-H1650; MTT; 2.5 µM).
With COc1nc(NCc2cn(-c3ccc(NC(=O)c4ccc(C(F)(F)F)cc4)cc3)nn2)nc(OC)n1 the IC50 was 566 nM (Caco-2; MTT; 72 h).
